{"source": "PubChem BioAssay AID624315", "about": "(Broad Institute, 2012)", "note": "Values joined by “and” are separate entries in the source; they are usually repeats but may differ in a detail not shown here. Equal values may be shown once. Active and inactive are the calls of the source.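 The calls were made as follows: active = compounds lowering cell ATP signal whose fitted IC50 is at or below twice the top valid tested dose; inconclusive = flat fit with 30 to 70% inhibition, or poor fit; inactive = the rest.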", "data": [{"system": "not listed separately", "experiment": "SK-MEL-5 parental cell viability reduction, dose response, orthogonal assay for MITF inhibitor project, CellTiter-Glo luminescence, dry powder samples, set 3 (AID 624315)", "details": "SK-MEL-5 melanoma viability, CellTiter-Glo ATP, 24 h; at 35 µM (top of the series)", "in_short": "(§1)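 Material: SK-MEL-5 human melanoma cells, parental non-reporter line | Doses: Multi-dose compound pinning | Medium: Phenol red-free medium | Measure: Cell viability inferred from cellular ATP level | Schedule: 24 h treatment at 37 °C, 5 min RT before reading | Technique: CellTiter-Glo luminescence measuring cellular ATP content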", "values": [{"smiles": "C=CCNC1=C(NCC=C)C(=O)c2ccccc2C1=O", "activity change, negative = inhibition": "-5.12% (inactive)"}]}, {"system": "SK-MEL-5 melanoma viability, CellTiter-Glo ATP, 24 h", "experiment": "SK-MEL-5 parental cell viability reduction, dose response, orthogonal assay for MITF inhibitor project, CellTiter-Glo luminescence, dry powder samples, set 3 (AID 624315)", "details": "not given", "in_short": "as §1", "values": [{"smiles": "C=CCNC1=C(N2CCOCC2)C(=O)c2ccccc2C1=O", "IC50": "11 µM"}, {"smiles": "CC(=O)NC1=C(c2ccccc2)C(=O)c2ccccc2C1=O", "IC50": "18.3 µM"}, {"smiles": "C=CCNC1=C(N2CCN(C)CC2)C(=O)c2ccccc2C1=O", "IC50": "25.3 µM"}, {"smiles": "O=C(NC1=C(N2CCSCC2)C(=O)c2ccccc2C1=O)c1ccccc1", "IC50": "29.9 µM"}, {"smiles": "O=C1C(Nc2ccccc2)=C(N2CCOCC2)C(=O)c2ccccc21", "IC50": "27 µM"}, {"smiles": "CN1CCN(C2=C(NS(=O)(=O)c3ccccc3)C(=O)c3ccccc3C2=O)CC1", "IC50": "18.2 µM"}, {"smiles": "C=CCNC1=C(N2CCCCC2)C(=O)c2ccccc2C1=O", "IC50": "5.3 µM"}, {"smiles": "COc1ccc(C2=C(NC(=O)c3cccc(OC)c3)C(=O)c3ccccc3C2=O)cc1", "IC50": "29 µM"}, {"smiles": "O=C(NC1=C(c2ccccc2)C(=O)c2ccccc2C1=O)c1ccccc1", "IC50": "26.1 µM"}, {"smiles": "NC1=CC(=O)c2ccccc2C1=O", "IC50": "12.4 µM"}, {"smiles": "O=C(NC1=C(Cl)C(=O)c2ccccc2C1=O)c1ccccc1", "IC50": "9.1 µM"}, {"smiles": "COc1ccc(C2=C(NC(=O)c3ccccc3Cl)C(=O)c3ccccc3C2=O)cc1", "IC50": "17.6 µM"}, {"smiles": "O=C1C(NS(=O)(=O)c2ccc(Br)cc2)=C(c2ccc(OC(F)(F)F)cc2)C(=O)c2ccccc21", "IC50": "> 70 µM (inactive)"}, {"smiles": "O=C(NC1=C(N2CCN(c3ccccc3)CC2)C(=O)c2ccccc2C1=O)c1ccccc1", "IC50": "> 70 µM (inactive)"}, {"smiles": "O=C1C=C(Nc2ccccc2)C(=O)c2ccccc21", "IC50": "5.05 µM"}, {"smiles": "CCN1CCN(C2=C(Nc3ccccc3)C(=O)c3ccccc3C2=O)CC1", "IC50": "28.1 µM"}, {"smiles": "C=CCNC1=C(N2CCN(CC)CC2)C(=O)c2ccccc2C1=O", "IC50": "17.9 µM"}, {"smiles": "Cc1nc2ccccc2n1/N=C/c1ccc([N+](=O)[O-])s1", "IC50": "20.1 µM"}, {"smiles": "CCN1CCN(C2=C(NC(=O)c3ccc(Br)cc3)C(=O)c3ccccc3C2=O)CC1", "IC50": "8.82 µM"}, {"smiles": "C=CCNC1=C(N2CCSCC2)C(=O)c2ccccc2C1=O", "IC50": "10.9 µM"}, {"smiles": "CC(=O)NC1=C(c2cccc(Cl)c2)C(=O)c2ccccc2C1=O", "IC50": "14 µM"}, {"smiles": "CCN1CCN(C2=C(NC(=O)c3ccccc3)C(=O)c3ccccc3C2=O)CC1", "IC50": "8.63 µM"}, {"smiles": "COc1cccc(-c2cc(C(=O)NC3=C(Cl)C(=O)c4ccccc4C3=O)ccc2OC)c1", "IC50": "34 µM"}, {"smiles": "O=C1C(NS(=O)(=O)c2ccc(Br)s2)=C(N2CCSCC2)C(=O)c2ccccc21", "IC50": "> 70 µM (inactive)"}, {"smiles": "C=CCNC1=C(NCCCN(CC)CC)C(=O)c2ccccc2C1=O", "IC50": "15.6 µM"}, {"smiles": "COc1ccc(C2=C(NC(C)=O)C(=O)c3ccccc3C2=O)cc1", "IC50": "13.9 µM"}, {"smiles": "O=C1C(Nc2ccccc2)=C(N2CCN(c3ccccc3)CC2)C(=O)c2ccccc21", "IC50": "> 70 µM (inactive)"}, {"smiles": "C=CCNC1=C(NCCN(CC)CC)C(=O)c2ccccc2C1=O", "IC50": "14 µM"}, {"smiles": "NC1=C(NC(=O)c2ccccc2)C(=O)c2ccccc2C1=O", "IC50": "19.8 µM"}, {"smiles": "O=C1C(Nc2ccccc2)=C(NS(=O)(=O)c2ccccc2[N+](=O)[O-])C(=O)c2ccccc21", "IC50": "> 70 µM (inactive)"}, {"smiles": "O=C1C(NS(=O)(=O)c2cccs2)=C(N2CCCCC2)C(=O)c2ccccc21", "IC50": "> 70 µM (inactive)"}, {"smiles": "C=CCNC1=C(NS(=O)(=O)c2ccc(Br)cc2)C(=O)c2ccccc2C1=O", "IC50": "29.9 µM"}, {"smiles": "COc1ccc(C(=O)NC2=C(c3ccc(OC(F)(F)F)cc3)C(=O)c3ccccc3C2=O)cc1", "IC50": "> 70 µM (inactive)"}, {"smiles": "COC1=C(NS(=O)(=O)c2ccccc2)C(=O)c2ccccc2C1=O", "IC50": "21.7 µM"}, {"smiles": "CN1CCN(C2=C(Nc3ccccc3)C(=O)c3ccccc3C2=O)CC1", "IC50": "23.4 µM"}, {"smiles": "CCN1CCN(C2=C(N(C)C(C)=O)C(=O)c3ccccc3C2=O)CC1", "IC50": "6.41 µM"}, {"smiles": "COc1ccc(C2=C(NC(=O)c3cccc(Cl)c3)C(=O)c3ccccc3C2=O)cc1", "IC50": "27.7 µM"}, {"smiles": "O=C(NC1=C(N2CCOCC2)C(=O)c2ccccc2C1=O)c1ccccc1", "IC50": "20.1 µM"}, {"smiles": "CN1CCN(C2=C(NC(=O)c3ccccc3)C(=O)c3ccccc3C2=O)CC1", "IC50": "9.27 µM"}, {"smiles": "CN1CCN(C2=C(NC(=O)c3ccc(Br)cc3)C(=O)c3ccccc3C2=O)CC1", "IC50": "6.69 µM"}, {"smiles": "CCN(CC)CCCNC1=C(N(C)C(C)=O)C(=O)c2ccccc2C1=O", "IC50": "5.52 µM"}, {"smiles": "C=CCNC1=C(N(C)C(C)=O)C(=O)c2ccccc2C1=O", "IC50": "0.79 µM"}, {"smiles": "COc1ccc(C2=C(NC(=O)c3ccc(Cl)cc3)C(=O)c3ccccc3C2=O)cc1", "IC50": "34.6 µM"}, {"smiles": "COc1ccc(S(=O)(=O)N(C(C)=O)c2ccc(OC(C)=O)c3ccccc23)cc1[N+](=O)[O-]", "IC50": "31.6 µM"}, {"smiles": "C[C@@H](NC1=C(Nc2ccccc2)C(=O)c2ccccc2C1=O)c1ccccc1", "IC50": "> 70 µM (inactive)"}, {"smiles": "CC(=O)N(C)C1=C(N2CCN(C)CC2)C(=O)c2ccccc2C1=O", "IC50": "4.63 µM"}, {"smiles": "O=C(NC1=C(N2CCOCC2)C(=O)c2ccccc2C1=O)c1ccc(Br)cc1", "IC50": "32 µM"}, {"smiles": "COc1ccc(C2=C(NC(=O)c3ccccc3OC)C(=O)c3ccccc3C2=O)cc1", "IC50": "> 70 µM (inactive)"}, {"smiles": "COc1cccc(C2=C(NC(=O)c3ccccc3)C(=O)c3ccccc3C2=O)c1", "IC50": "22.5 µM"}, {"smiles": "CN1CCN(C2=C(NS(=O)(=O)c3ccc(Br)s3)C(=O)c3ccccc3C2=O)CC1", "IC50": "30 µM"}, {"smiles": "COc1ccc(C2=C(NC(=O)c3ccc4ccccc4c3)C(=O)c3ccccc3C2=O)cc1", "IC50": "> 70 µM (inactive)"}, {"smiles": "O=C(NC1=C(c2ccccc2)C(=O)c2ccccc2C1=O)c1ccc(Br)cc1", "IC50": "> 70 µM (inactive)"}, {"smiles": "C=C1C(=O)OC2C1CC/C(C)=C\\CCC1(C)OC21", "note": "(stereo not drawn)", "IC50": "> 47 µM (inactive)"}, {"smiles": "CC1CCN(CC(CS(=O)(=O)c2ccc([N+](=O)[O-])cc2)N2CCC(C)CC2)CC1", "note": "(stereo not drawn)", "IC50": "> 70 µM (inactive)"}, {"smiles": "CN1CCN(C2=C(NS(=O)(=O)c3cccs3)C(=O)c3ccccc3C2=O)CC1", "IC50": "> 70 µM (inactive)"}, {"smiles": "O=C1C(NS(=O)(=O)c2ccc(Br)cc2)=C(N2CCOCC2)C(=O)c2ccccc21", "IC50": "35.4 µM"}, {"smiles": "COc1ccc(C(=O)NC2=C(c3ccc(OC)cc3)C(=O)c3ccccc3C2=O)cc1", "IC50": "15.6 µM"}, {"smiles": "CCN1c2ccccc2NC2N=C(OC)C(c3ccccc3)C21", "note": "(stereo not drawn)", "IC50": "23.9 µM"}, {"smiles": "O=C(NC1=C(c2ccc(OC(F)(F)F)cc2)C(=O)c2ccccc2C1=O)c1ccc(Br)cc1", "IC50": "> 70 µM (inactive)"}, {"smiles": "O=C(NC1=C(c2ccccc2)C(=O)c2ccccc2C1=O)c1ccco1", "IC50": "25.7 µM"}, {"smiles": "CC(=O)NC1=C(c2ccc(Cl)cc2)C(=O)c2ccccc2C1=O", "IC50": "13.4 µM"}, {"smiles": "O=C1C(NS(=O)(=O)c2ccc(Br)cc2)=C(c2ccccc2)C(=O)c2ccccc21", "IC50": "> 70 µM (inactive)"}, {"smiles": "O=C(NC1=C(c2ccc(Oc3ccccc3)cc2)C(=O)c2ccccc2C1=O)c1ccccc1", "IC50": "> 70 µM (inactive)"}, {"smiles": "CN1CCN(C2=C(NS(=O)(=O)c3ccc(Br)cc3)C(=O)c3ccccc3C2=O)CC1", "IC50": "> 70 µM (inactive)"}, {"smiles": "CC(=O)NC1=C(c2ccc3c(c2)oc2ccccc23)C(=O)c2ccccc2C1=O", "IC50": "25.3 µM"}, {"smiles": "CCN(CC)CCCNC1=C(Nc2ccccc2)C(=O)c2ccccc2C1=O", "IC50": "34 µM"}, {"smiles": "Cc1ccc(C(=O)NC2=C(c3ccccc3)C(=O)c3ccccc3C2=O)o1", "IC50": "23.6 µM"}, {"smiles": "CC(=O)N(C)C1=C(N2CCCCC2)C(=O)c2ccccc2C1=O", "IC50": "4.42 µM"}, {"smiles": "O=C1C(Nc2ccccc2)=C(N2CCCCC2)C(=O)c2ccccc21", "IC50": "18.1 µM"}, {"smiles": "C=CCNC1=C(Cl)C(=O)c2ccccc2C1=O", "IC50": "9.72 µM and 12.1 µM"}, {"smiles": "COc1ccc(C2=C(NC(=O)c3ccc(OC)cc3-c3cccc(OC)c3)C(=O)c3ccccc3C2=O)cc1", "IC50": "> 70 µM (inactive)"}, {"smiles": "CC(=O)N(C)C1=C(N2CCOCC2)C(=O)c2ccccc2C1=O", "IC50": "10.1 µM"}]}]}
